Laboratory results from ChEMBL document CHEMBL1149436, “New bicyclic cannabinoid receptor-1 (CB1-R) antagonists” (Bioorg Med Chem Lett, 2006).
Active and inactive are the calls of the source. The rule behind the calls is not given here.

Key:
Cannabinoid receptor 1 [1] = target: T1, Cannabinoid receptor 1 (Homo sapiens, UniProt P21554); assay: biochemical; assay type: cell-based, HEK293
Cannabinoid receptor 2 = Cannabinoid receptor 2 (Homo sapiens, UniProt P34972); assay: Binding affinity to human CB2 receptor expressed in CHOK1 cells; assay type: cell-based, CHO-K1
Cannabinoid receptor 1 [2] = target: T1, Cannabinoid receptor 1; assay: Functional activity at human CB1 receptor transfected in CHOK1 cells by [35SGTP]gammaS assay; assay type: cell-based, CHO-K1
Mus musculus = assay: Ability to reverse CP-55940-stimulated responses in mice at 1 mg/kg, sc; assay type: functional, organism-based; set-up: dose 1 mg/kg
Method in brief: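 Mouse challenge assay from the 'tetrad': reversal of CP-55940-stimulated analgesia and hypothermia, test agent given sc.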

Rattus norvegicus [3] = assay: Anorectic activity assessed in a fasting-induced re-feeding model in Sprague-Dawley rat at 0.3 mg/kg, po relative to control; assay type: functional
Method in brief: (§1)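 Male CD rats fasted overnight, dosed orally the next morning with suspension in 0.5% methylcellulose. Food returned 0.5 h after dosing; cumulative intake measured 1.5 h later, expressed as % change versus vehicle-treated controls.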

Rattus norvegicus [4] = assay: Anorectic activity assessed in a fasting-induced re-feeding model in Sprague-Dawley rat at 1 mg/kg, po relative to control; assay type: functional
Method in brief: as §1

Rattus norvegicus [5] = assay: Anorectic activity assessed in a fasting-induced re-feeding model in Sprague-Dawley rat at 3 mg/kg, po relative to control; assay type: functional
Method in brief: as §1

[6] = Plasma clearance in Sprague-Dawley rat at 1 mg/kg, iv; assay type: ADME, organism-based; set-up: dose 1 mg/kg, route intravenous
Method in brief: (§2)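 Male Sprague-Dawley rats, 1 mg/kg iv via jugular vein cannula, amorphous solid in 20% EtOH/80% CD or Transcutol P/CD depending on compound. Plasma levels by LC-MS/MS after protein precipitation.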

[7] = Volume of distribution in Sprague-Dawley rat at 1 mg/kg, iv; assay type: ADME, organism-based; set-up: dose 1 mg/kg, route intravenous; details: in vivo, read-out: Vdss
Method in brief: as §2

[8] = Half life in Sprague-Dawley rat at 1 mg/kg, iv; assay type: ADME, organism-based; set-up: dose 1 mg/kg, route intravenous; details: in vivo
Method in brief: as §2

[9] = Bioavailability in Sprague-Dawley rat at 1 mg/kg, iv; assay type: ADME, organism-based; details: in vivo
Method in brief: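 Male Sprague-Dawley rats: iv dosing 1 mg/kg via jugular cannula (20% EtOH/80% CD or Transcutol P/CD); oral dosing of crystalline solid in 0.5% methylcellulose. Plasma by LC-MS/MS after protein precipitation.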

[10] = Plasma clearance in Beagle dog at 0.5 mg/kg, iv; assay type: ADME, organism-based, Canis lupus familiaris; set-up: dose 0.5 mg/kg, route intravenous
Method in brief: (§3)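 Male beagle dogs, 0.5 mg/kg iv. Vehicle: 6.7% EtOH/60% CD/33.3% PEG 400 or Transcutol P, depending on compound; amorphous solid used for iv. Plasma levels by LC-MS/MS after protein precipitation.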

[11] = Volume of distribution in Beagle dog at 0.5 mg/kg, iv; assay type: ADME, organism-based, Canis lupus familiaris; set-up: dose 0.5 mg/kg, route intravenous; details: in vivo, read-out: Vdss
Method in brief: as §3

[12] = Half life in Beagle dog at 0.5 mg/kg, iv; assay type: ADME, organism-based, Canis lupus familiaris; set-up: dose 0.5 mg/kg, route intravenous; details: in vivo
Method in brief: as §3

Rattus norvegicus [13] = assay: Anorectic activity assessed in a fasting-induced re-feeding model in Sprague-Dawley rat at 10 mg/kg, po relative to control; assay type: functional
Method in brief: as §1

Cannabinoid receptor 2, sequence (P34972 whole entry): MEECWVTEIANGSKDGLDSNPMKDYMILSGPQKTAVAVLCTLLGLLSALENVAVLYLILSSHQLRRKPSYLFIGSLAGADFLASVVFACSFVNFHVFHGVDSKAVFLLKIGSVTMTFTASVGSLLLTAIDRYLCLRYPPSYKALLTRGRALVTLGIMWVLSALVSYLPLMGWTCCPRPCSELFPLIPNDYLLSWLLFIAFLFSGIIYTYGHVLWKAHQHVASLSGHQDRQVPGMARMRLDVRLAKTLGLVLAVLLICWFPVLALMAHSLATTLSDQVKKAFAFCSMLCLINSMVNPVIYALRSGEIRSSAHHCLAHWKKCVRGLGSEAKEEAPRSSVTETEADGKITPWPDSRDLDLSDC
T1 sequence (P21554 whole entry): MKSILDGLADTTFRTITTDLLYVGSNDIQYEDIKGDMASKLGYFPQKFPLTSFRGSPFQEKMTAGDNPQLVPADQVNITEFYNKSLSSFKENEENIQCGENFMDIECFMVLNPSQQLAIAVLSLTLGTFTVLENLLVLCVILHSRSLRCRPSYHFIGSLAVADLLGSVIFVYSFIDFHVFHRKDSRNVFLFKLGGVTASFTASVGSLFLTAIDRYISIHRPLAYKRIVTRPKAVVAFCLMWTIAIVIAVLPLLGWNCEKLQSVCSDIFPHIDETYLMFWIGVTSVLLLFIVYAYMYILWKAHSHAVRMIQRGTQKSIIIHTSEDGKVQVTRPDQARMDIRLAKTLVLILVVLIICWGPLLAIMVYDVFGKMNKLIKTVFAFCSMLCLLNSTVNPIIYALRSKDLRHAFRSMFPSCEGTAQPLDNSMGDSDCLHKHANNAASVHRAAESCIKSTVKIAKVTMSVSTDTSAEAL

SMILES	Ki (Cannabinoid receptor 1 [1]) [nM]	Ki (Cannabinoid receptor 2) [nM]	Ki (Cannabinoid receptor 1 [2]) [nM]	other results
CC(C)n1cnc2c(-c3ccc(Cl)cc3)n(-c3ccccc3Cl)nc2c1=O	21			
O=c1c2nn(-c3ccccc3Cl)c(-c3ccc(Cl)cc3)c2ccn1CC(F)(F)F	1	> 10000	1	
O=c1c2nn(-c3ccccc3Cl)c(-c3ccc(Cl)cc3)c2ncn1CC(F)(F)F		> 10000		Activity (Mus musculus): Active; Activity (Rattus norvegicus [3]): -23%; Activity (Rattus norvegicus [4]): -32%; Activity (Rattus norvegicus [5]): -78%; clearance [6]: 45 mL/min/kg; Vd [7]: 9.2 L/kg; half-life [8]: 2.6 h; bioavailability [9]: 62%; clearance [10]: 0.54 mL/min/kg; Vd [11]: 10 L/kg; half-life [12]: 223 h
Cc1nc2c(-c3ccc(Cl)cc3)n(-c3ccccc3Cl)nc2c(=O)n1CC(F)(F)F		> 10000		Activity (Mus musculus): Active; Activity (Rattus norvegicus [4]): -35%; Activity (Rattus norvegicus [5]): -42%; Activity (Rattus norvegicus [13]): -59%; clearance [6]: 32 mL/min/kg; Vd [7]: 7.7 L/kg; half-life [8]: 4.7 h; bioavailability [9]: 7%; clearance [10]: 10 mL/min/kg; Vd [11]: 17 L/kg; half-life [12]: 39 h
O=c1c2nn(-c3ccccc3Cl)c(-c3ccc(Cl)cc3)c2ncn1CCC(F)(F)F		> 10000		
O=c1c2nn(-c3ccccc3Cl)c(-c3ccc(Cl)cc3)c2ncn1Cc1ccccc1		> 10000		
O=c1c2nn(-c3ccccc3Cl)c(-c3ccc(Cl)cc3)c2ncn1CCF		> 10000		
O=c1c2nn(-c3ccccc3Cl)c(-c3ccc(Cl)cc3)c2cnn1CC(F)(F)F	8	> 10000	4	
O=c1c2nn(-c3ccccc3Cl)c(-c3ccc(Cl)cc3)c2ncn1CC(F)F		> 10000		
CCC(CC)n1cnc2c(-c3ccc(Cl)cc3)n(-c3ccccc3Cl)nc2c1=O	26			

The next lines start with results.

Ki (Cannabinoid receptor 1 [1]) [nM]	Ki (Cannabinoid receptor 2) [nM]	Ki (Cannabinoid receptor 1 [2]) [nM]	SMILES	other results
1	> 10000	1	O=c1c2nc(-c3ccccc3Cl)n(-c3ccc(Cl)cc3)c2ncn1CC(F)(F)F	
	> 10000		CCCn1cnc2c(-c3ccc(Cl)cc3)n(-c3ccccc3Cl)nc2c1=O	
28	> 10000		O=c1c2nn(-c3ccc(Cl)cc3)c(-c3ccccc3Cl)c2ncn1CC(F)(F)F	
1	> 10000	3	CCc1nc2c(-c3ccc(Cl)cc3)n(-c3ccccc3Cl)nc2c(=O)n1CC(F)(F)F	
12	> 10000	20	O=c1c2nn(-c3ccccc3Cl)c(-c3ccc(Cl)cc3)c2ncn1N1CCCCC1	
38	> 10000		O=c1c2nn(-c3ccc(Cl)cc3)c(-c3ccccc3Cl)c2ncn1C1CCCCC1	
20	> 10000		O=c1c2nn(-c3ccccc3Cl)c(-c3ccc(Cl)cc3)c2ncn1C1CCCCC1	
	> 10000		CCn1cnc2c(-c3ccc(Cl)cc3)n(-c3ccccc3Cl)nc2c1=O	
	> 10000		CC(F)(F)Cn1cnc2c(-c3ccc(Cl)cc3)n(-c3ccccc3Cl)nc2c1=O	
6	> 10000	13	CC(C)c1nc2c(-c3ccc(Cl)cc3)n(-c3ccccc3Cl)nc2c(=O)n1CC(F)(F)F	
